The values below come from ChEMBL document CHEMBL4342468, “Evolution of a 4-Benzyloxy-benzylamino Chemotype to Provide Efficacious, Potent, and Isoform Selective PPARα Agonists as Leads for Retinal Disorders” (J Med Chem, 2020).

Assay [1] deals with T1, Peroxisome proliferator-activated receptor alpha (Homo sapiens) (UniProt Q07869).
T1 sequence (whole entry): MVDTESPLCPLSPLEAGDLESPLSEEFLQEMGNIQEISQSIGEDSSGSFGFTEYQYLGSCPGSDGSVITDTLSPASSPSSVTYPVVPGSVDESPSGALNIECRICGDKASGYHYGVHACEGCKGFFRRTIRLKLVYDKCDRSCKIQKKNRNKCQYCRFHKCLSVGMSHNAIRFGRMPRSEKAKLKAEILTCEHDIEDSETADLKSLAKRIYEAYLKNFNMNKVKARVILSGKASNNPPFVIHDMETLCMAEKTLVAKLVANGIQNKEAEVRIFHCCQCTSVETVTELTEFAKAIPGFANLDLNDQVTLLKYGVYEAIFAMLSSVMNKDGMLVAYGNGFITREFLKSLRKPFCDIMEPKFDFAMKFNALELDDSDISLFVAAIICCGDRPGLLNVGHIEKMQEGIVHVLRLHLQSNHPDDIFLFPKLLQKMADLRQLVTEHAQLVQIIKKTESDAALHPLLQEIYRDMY
Put plainly: Agonist activity at human PPARalpha expressed in nonhuman mammalian cells assessed as maximal increase in receptor transcriptional activity incubated for 22 to 24 hrs by luciferase reporter gene assay relative to GW590735. It is filed as cell-based.

Assay [2] has as its target T2, Peroxisome proliferator-activated receptor alpha (Homo sapiens, UniProt Q07869).
T2 sequence (Q07869 whole entry): T1 sequence (whole entry)

For assay [3], the target named is T1, Peroxisome proliferator-activated receptor alpha (Homo sapiens). The assay is described as follows: Binding affinity to His tagged PPARalpha LBD (unknown origin) expressed in Escherichia coli Rosetta (DE3) assessed as change in entropy at 25 degree C by isothermal titration calorimetry.
For assay [4] the target is unchanged. The assay is described as follows: Binding affinity to His-tagged PPARalpha LBD (unknown origin) expressed in Escherichia coli Rosetta (DE3) assessed as change in enthalpy at 25 degree C by isothermal titration calorimetry.
The target of assay [5] is T3, Peroxisome proliferator-activated receptor delta (Homo sapiens, UniProt Q03181).
T3 sequence (Q03181 whole entry): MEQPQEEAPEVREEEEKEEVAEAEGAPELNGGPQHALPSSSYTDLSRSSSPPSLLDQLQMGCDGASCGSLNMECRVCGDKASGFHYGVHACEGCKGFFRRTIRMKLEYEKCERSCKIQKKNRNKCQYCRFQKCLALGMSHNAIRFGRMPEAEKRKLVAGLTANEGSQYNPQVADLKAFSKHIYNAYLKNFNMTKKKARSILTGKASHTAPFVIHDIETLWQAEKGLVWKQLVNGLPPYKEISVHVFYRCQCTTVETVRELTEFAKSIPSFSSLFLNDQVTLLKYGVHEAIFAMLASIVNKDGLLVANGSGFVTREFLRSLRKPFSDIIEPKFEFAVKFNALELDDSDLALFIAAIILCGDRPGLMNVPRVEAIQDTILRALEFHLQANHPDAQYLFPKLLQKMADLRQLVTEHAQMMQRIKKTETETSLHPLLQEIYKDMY
The assay is described as follows: Agonist activity at human PPARdelta expressed in nonhuman mammalian cells assessed as increase in receptor transcriptional activity incubated for 22 to 24 hrs by luciferase reporter gene assay. It is filed as cell-based.

Assay [6] deals with T4, Peroxisome proliferator-activated receptor gamma (Homo sapiens, UniProt P37231).
T4 sequence (P37231 whole entry): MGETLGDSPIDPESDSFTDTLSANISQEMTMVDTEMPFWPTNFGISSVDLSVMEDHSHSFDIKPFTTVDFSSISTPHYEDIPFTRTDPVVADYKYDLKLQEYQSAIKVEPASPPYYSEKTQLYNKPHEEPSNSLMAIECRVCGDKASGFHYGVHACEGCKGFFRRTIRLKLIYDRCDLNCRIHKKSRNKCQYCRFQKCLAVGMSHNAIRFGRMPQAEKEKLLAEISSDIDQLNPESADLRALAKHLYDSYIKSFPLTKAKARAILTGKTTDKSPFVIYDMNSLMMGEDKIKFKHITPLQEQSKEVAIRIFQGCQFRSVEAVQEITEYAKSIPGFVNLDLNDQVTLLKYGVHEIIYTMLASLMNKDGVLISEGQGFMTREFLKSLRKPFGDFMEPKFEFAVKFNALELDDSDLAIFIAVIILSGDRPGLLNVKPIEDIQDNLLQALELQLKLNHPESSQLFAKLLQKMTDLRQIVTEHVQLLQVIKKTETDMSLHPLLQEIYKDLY
The assay is described as follows: Agonist activity at human PPARgamma expressed in nonhuman mammalian cells assessed as increase in receptor transcriptional activity incubated for 22 to 24 hrs by luciferase reporter gene assay. The assay is classed as cell-based. An outline of the steps:
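Reporter cells (nonhuman mammalian, engineered PPAR receptor with luciferase linked to response promoter) pre-incubated 4–6 h at 37 °C, 5% CO2 in medium with 10% charcoal-stripped FBS. Medium replaced with compound-containing screening medium, 22–24 h at 37 °C, then luciferase detection reagent, luminescence read. Multi-point dose-response for EC50; mean ± SEM of at least two separate experiments in triplicate.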
(In general: Reporter assays use an easily measured gene product as a stand-in for the process of interest.)

For assay [7], the species on record is Homo sapiens. Put plainly: Selectivity index, ratio of EC50 for human PPARgamma expressed in nonhuman mammalian cells to EC50 for human PPARalpha expressed in nonhuman mammalian cells measured after 22 to 24 hrs by luciferase reporter gene assay. It is filed as cell-based. The essentials:
(§1)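 Reporter cells (non-human mammalian) expressing human PPARα, γ or δ linked to a luciferase reporter were pre-incubated 4–6 h at 37 °C, 5% CO2 in medium with 10% charcoal-stripped FBS. SI = EC50(PPARγ or δ)/EC50(PPARα).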

The species named for assay [8] is Homo sapiens. Put plainly: Selectivity index, ratio of EC50 for human PPARdelta expressed in nonhuman mammalian cells to EC50 for human PPARalpha expressed in nonhuman mammalian cells measured after 22 to 24 hrs by luciferase reporter gene assay. It is filed as cell-based. An outline of the steps: as §1

On to `O=C(O)c1cccc(NCc2ccc(OCc3ccc(F)cc3)c(F)c2)c1`, for which the fold change (FC) in assay [1] stood at 1.7.
In turn, `O=C(O)c1cc(NCc2ccc(OCc3ccc(F)cc3)cc2)ccc1F` registered a 50% effective concentration (EC50) in assay [2] of 1610 nM. Moreover, the fold change (FC) in assay [1] turned out to be 1.2.
In the same order, the values of `O=C(O)c1cccc(NCc2ccc(OCc3cccc(F)c3)cc2)c1` are 1180 nM and 1.2.
In the same order, the values of `O=C(O)c1cccc(NCc2ccc(OCc3ccc(C(F)(F)F)cc3)cc2)c1` are 960 nM and 0.9.
Turning to `O=C(O)c1cccc(NCc2ccc(OCCc3ccccc3)cc2)c1`, the fold change (FC) in assay [1] stood at 0.9.
Take `O=C(O)c1cc(F)cc(NCc2ccc(OCc3ccc(F)cc3)c(Cl)c2)c1`: a half-maximal response in assay [2] (EC50) required 52 nM. Moreover, the fold change (FC) in assay [1] was found to be 1.8.
The like results for `CC(C)(Oc1ccc(CNc2cccc(C(=O)O)c2)cc1)c1ccc(F)cc1` were, in that order, 8520 nM and 0.8.
`O=C(O)c1cccc(NCc2ccc(OCc3ccc(F)cc3)cc2OCc2ccc(F)cc2)c1` showed an EC50 in assay [2] of 930 nM. For the same molecule, the fold change (FC) in assay [1] is 1.2.
On to `CC(C)(Sc1cccc(NCc2ccc(OCc3ccc(F)cc3)cc2)c1)C(=O)O`, for which the fold change (FC) in assay [1] is 1.1.
`O=C(O)c1cccc(NCc2ccc(OCc3ccc(F)cc3)c(OCc3ccc(F)cc3)c2)c1` yielded an EC50 in assay [2] of 810 nM. In addition, in assay [1], the fold change (FC) came out at 1.4.
As to `Cc1nc(-c2ccc(C(F)(F)F)cc2)sc1C(=O)NCc1ccc(OC(C)(C)C(=O)O)cc1`, the -TdeltaS in assay [3] was found to be 4.9 kcal/mol. Moreover, the fold change (FC) in assay [1] is 1. Further, the deltaH in assay [4] was -14.1 kcal/mol.
Regarding `Cc1cc(OCc2ccc(F)cc2)ccc1CNc1cccc(C(=O)O)c1`, a half-maximal response in assay [2] (EC50) required 1450 nM. Also, the fold change (FC) in assay [1] is 1.2.
Consider `O=C(O)c1ccc(NCc2ccc(OCc3ccc(F)cc3)cc2)cc1`, for which, in assay [1], the fold change (FC) stood at 0.4.
For the molecule `O=C(O)c1cc(Br)cc(NCc2ccc(OCc3ccc(F)cc3)cc2)c1`, the results for the EC50 in assay [5], in assay [2] and in assay [6] were > 100000 nM, 1120 nM and > 100000 nM, respectively. The fold change (FC) in assay [1] was 1.4. For the same molecule, the Ratio EC50 in the assay filed under Homo sapiens [7] and in the assay listed under Homo sapiens [8] was > 100 each time.
Take `Cc1cc(CNc2cccc(C(=O)O)c2)ccc1OCc1ccc(Br)cc1`: the fold change (FC) in assay [1] came to 1.3.
On the same count and under the same terms, for `CS(=O)(=O)Nc1cccc(NCc2ccc(OCc3ccc(F)cc3)cc2)c1` the value was 0.1.
Regarding `O=C(O)c1cc(F)cc(NCc2ccc(OCc3ccc(F)cc3)cc2)c1`, the EC50 in assay [5] is > 100000 nM; in assay [2], 580 nM; in assay [6], > 100000 nM. Moreover, the fold change (FC) in assay [1] amounted to 1.1. Moreover, the Ratio EC50 in the assay filed under Homo sapiens [7] and in the assay listed under Homo sapiens [8] was > 170 each time.
On to `OB(O)c1cccc(NCc2ccc(OCc3ccc(F)cc3)cc2)c1`, for which the fold change (FC) in assay [1] stood at 0.1.
Consider `Cc1ccc(C(=O)O)cc1NCc1ccc(OCc2ccc(F)cc2)cc1`, for which the fold change (FC) in assay [1] came out at 0.3.
As for `O=C(NO)c1cccc(NCc2ccc(OCc3ccc(F)cc3)cc2)c1`, the fold change (FC) in assay [1] came out at 0.6.
Molecule `Cc1cc(CN(C)c2cccc(C(=O)O)c2)ccc1OCc1ccc(F)cc1` showed an EC50 in assay [2] of 67 nM. In assay [1], the fold change (FC) was determined as 2.1.
In the case of `Cc1cc(CNc2cccc(C(=O)O)c2)ccc1OCc1ccc(I)cc1`, the fold change (FC) in assay [1] came to 1.5.
Regarding `Cc1cc(CNc2cccc(C(=O)O)c2)ccc1OCc1ccc(Cl)cc1`, the fold change (FC) in assay [1] was found to be 1.2.
Take `NS(=O)(=O)c1cccc(NCc2ccc(OCc3ccc(F)cc3)cc2)c1`: the fold change (FC) in assay [1] was determined as 0.1.
The same measure, in the same setting: for `Cc1cc(CNc2cc(F)cc(C(=O)O)c2)ccc1OCc1ccc(F)cc1` the value was 1.5.
Consider `O=C(O)c1cccc(NCc2ccc(OCc3ccc(F)c(F)c3)cc2)c1`, for which, in assay [2], the EC50 was 360 nM. The fold change (FC) in assay [1] is 1.2.
In the case of `C[C@H](Oc1ccc(CNc2cccc(C(=O)O)c2)cc1)c1ccc(F)cc1`, the fold change (FC) in assay [1] worked out at 1.6.
Turning to `O=C(O)c1cccc(NCc2ccc(OCc3ccc(Br)cc3)cc2)c1`, the EC50 in assay [2] was determined as 970 nM. For the same molecule, the fold change (FC) in assay [1] was found to be 1.3.
Turning to `O=C(O)c1cccc(NCc2ccc(OCc3ccc(Cl)cc3)cc2)c1`, the EC50 in assay [2] amounted to 830 nM. The fold change (FC) in assay [1] came to 1.5.
`O=C(O)c1cccc(NCc2ccc(OCc3ccc(I)cc3)cc2)c1`: it took 1450 nM to reach a half-maximal effect in assay [2] (EC50). Also, in assay [1], the fold change (FC) is 1.1.
`Cc1cc(CNc2cccc(OC(C)(C)C(=O)O)c2)ccc1OCc1ccc(F)cc1`: in assay [1], the fold change (FC) came out at 1.6.
Turning to `CC(C)(Oc1cccc(NCc2ccc(OCc3ccc(F)cc3)cc2)c1)C(=O)O`, in assay [1], the fold change (FC) came to 2.
On the same count and under the same terms, for `O=C(O)c1cccc(NCc2ccc(OCc3cc(F)cc(F)c3)cc2)c1` the value was 1.1.
Still for that read-out and setting: for `COc1ccc(CCOc2ccc(CNc3cccc(C(=O)O)c3)cc2)cc1` the value was 0.9; for `COc1ccc(COc2ccc(CNc3cccc(OC(C)(C)C(=O)O)c3)cc2)cc1`, 1.8.
`Cc1cc(CNc2cccc(C(=O)O)c2)ccc1OCc1cc(F)cc(F)c1`: the fold change (FC) in assay [1] came to 1.6.
On the same count and under the same terms, for `O=C(O)c1cccc(NCc2ccc(OCc3ccccc3F)cc2)c1` the value was 1; for `CC(C)(Oc1cccc(NCc2ccc(OCc3ccc(C(F)(F)F)cc3)cc2)c1)C(=O)O`, 1.2; for `Cc1cc(CNc2cccc(C(=O)O)c2)ccc1OCc1ccc(F)c(F)c1`, 1.6.
With `CC(C)(Oc1ccc(NCc2ccc(OCc3ccc(F)cc3)cc2)cc1)C(=O)O`, in assay [1], the fold change (FC) turned out to be 1.8.
Take `O=C(O)c1cc(Cl)cc(NCc2ccc(OCc3ccc(F)cc3)cc2)c1`: the fold change (FC) in assay [1] stood at 1.1.
Still for that read-out and setting: then `N#Cc1ccc(COc2ccc(CNc3cccc(C(=O)O)c3)cc2)cc1`, with 1.
On to `O=C(O)c1cccc(NCc2ccc(OCc3ccc(F)cc3F)cc2)c1`, for which the EC50 in assay [5] is > 100000 nM; in assay [2], 540 nM; in assay [6], > 100000 nM. Moreover, the fold change (FC) in assay [1] turned out to be 1.2. For the same molecule, the Ratio EC50 in the assay listed under Homo sapiens [7] and in the assay listed under Homo sapiens [8] was > 175 throughout.
`CN(Cc1ccc(OCc2ccc(F)cc2)cc1)c1cccc(C(=O)O)c1` showed an EC50 in assay [2] of 900 nM. In addition, in assay [1], the fold change (FC) was 1.7.
With `Cc1cc(CNc2cccc(C(=O)O)c2)ccc1OCc1ccc(F)cc1F`, the fold change (FC) in assay [1] was 1.4.
On the same count and under the same terms, then `O=C(O)c1cccc(NCc2ccc(OCc3ccc(F)cc3)c(Cl)c2)c1`, with 1.5.
In the case of `C[C@@H](Oc1ccc(CNc2cccc(C(=O)O)c2)cc1)c1ccc(F)cc1`, the EC50 in assay [2] was determined as 25600 nM. Also, the fold change (FC) in assay [1] is 0.6.
As for `Fc1ccc(COc2ccc(CNc3cccc(-c4nnn[nH]4)c3)cc2)cc1`, the fold change (FC) in assay [1] was determined as 1.6.

The term EC50 denotes the concentration at which the effect is half-maximal.
